# Compound activity: PubChem BioAssay, several laboratories
# This is one part of a sample in which hits are shown more often than they occur.
# T cruzi inh: blocks replication of Trypanosoma cruzi. AID 1885. 1.4% of 300,000 active. inhibition, % (test concentration not listed). T. cruzi beta-gal in NIH3T3, luminescence, 90 h;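 active = mean inhibition across valid replicates above about 55%, limit read from the data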;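 also: signal also drops with host cell toxicity which is not excluded here; 0% = plate median of DMSO wells and 100% = zero luminescence signal; higher percent means less beta-gal luminescence so fewer parasites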
#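 Incubation – ≥90 h infection period, 3 h prior cell attachment · System – NIH/3T3 fibroblasts plus reporter T. cruzi · Doses – compound pinned at 50 nL/well, DMSO · Read-out basis – percent inhibition of parasite-derived β-gal signal · Signal – luminescent β-galactosidase signal after 60 min lysis · Also added – 5000 T. cruzi trypomastigotes/well · Medium – Low-serum DMEM with 2% FBS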
# Redox H2O2 prof: compounds producing H2O2 with reducing agent – biochemical, NIH compound library profiling, artefact control for MLSCN library redox annotation, primary screen. 0.03% of 200,000 active. DTT-dependent redox cycling H2O2, phenol red/HRP absorbance; 100% = 100 µM peroxide control, 0% = buffer. activation, % at 10 µM. AID 878;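 active = activation of at least 50% relative to the plate's high and low controls in the primary single-dose screen; inactive = activation below 50%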;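 also: compound incubated with DTT at 0.8 mM final as the reducing agent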
# MPTP inh: inhibitors of mitochondrial permeability transition pore; 1.4% of 360,000 active; isolated mouse mitochondria, Ca2+ swelling absorbance, 30 min; AID 602449; inhibition, % at 10 µM;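 active = inhibition of 50% or more, scaled per plate between neutral and stimulator controls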;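 also: 0% = DMSO wells given calcium and 100% = 1 mM EGTA wells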
# L major viab: reduces viability of Leishmania major promastigotes | resazurin fluorescence viability | inhibition, % at 10 µM | 9% of 200,000 active; in the data active = inhibition above about 50%;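 also: promastigotes grown with compound for 44 hours at 28 °C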
# Lipid droplet: modulators of hepatic lipid droplet formation; AML12 mouse hepatocytes, oleate lipid droplets, BODIPY imaging; inhibition, % at 6.5 µM; 0.4% of 240,000 active;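 active = lipid droplet intensity inhibited by at least 50%, with more than 500 cells counted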
#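 Assay system: AML12 mouse liver cells | Compound: 6.5 µM single-point dosing | Schedule: Overnight exposure | Technique: Fluorescence imaging, 20x objective, two fields per well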
# MPTP counter: membrane potential counter-screen of mitochondrial pore inhibitors; shares compounds with MPTP inh; isolated mitochondria, Rhodamine 123 fluorescence; AID 624504; inhibition, % at 10 µM; 78% of 5,000 active; in the data active = inhibition above about 22%;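 also: 0% = DMSO vehicle and 100% = positive control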
# MPTP swell DR: MPTP inhibition, dose response swelling confirmation | 58% of 780 active | shares compounds with MPTP inh | IC50, µM | AID 651561 | isolated mitochondria swelling, absorbance; in the data active = IC50 below about 20 µM
# MPTP cs DR: counter-screen for mitochondrial permeability transition pore inhibitors, dose response; shares compounds with MPTP inh; isolated mitochondria counterscreen, fluorescence read-out; IC50, µM; 49% of 780 active; in the data active = IC50 below about 80 µM
# * = called active by the depositor; . = no result shown.
SMILES,T cruzi inh,Redox H2O2 prof,MPTP inh,L major viab,Lipid droplet,MPTP counter,others
CCOC(=O)c1nc(Nc2ccc(Nc3ccccc3)cc2)c2ccccc2n1,16.3,-0.2,-1.8,40.3,3.3,.,
COc1ccc(NC(=O)Cc2cccc(F)c2)cc1S(=O)(=O)Nc1ccccc1Cl,4.7,.,52.0*,.,-6.7,69.8*,
O=C(COc1ccc(Cl)cc1)Nc1ncc([N+](=O)[O-])s1,-4.0,-1.6,95.0*,11.0,-23.4,103.0*,
S=C(Nc1ccccc1Oc1ccccc1)Nc1cccc(Cl)c1Cl,-18.8,0.7,77.8*,13.8,11.2,68.8*,
CC1(CCC(=O)N2CCCC(N3CCN(c4cccc(C(F)(F)F)c4)CC3)C2)CC1 (stereo not drawn),22.4,.,-0.5,.,11.0,.,
COc1ccc(CN2C(=O)c3ccccc3C2c2nnnn2-c2c(C)cccc2C)cc1OC (stereo not drawn),.,.,0.4,.,.,.,
CC(C)C[C@H](NC(=O)OC(C)(C)C)c1nnc(SCC(=O)Nc2ccc(Br)cc2)o1,3.3,-0.2,65.5*,-6.4,.,69.6*,
COc1ccc(N2CCC(CNC(=S)Nc3c(C)cc(C)cc3C)C2)cc1 (stereo not drawn),19.8,.,3.4,.,-4.8,.,
OCCC1CN(Cc2ccon2)CCN1Cc1ccc(F)c(F)c1 (stereo not drawn),-5.5,-0.4,-0.9,-7.0,-1.0,.,
O=C(CCCCCCN1C(=O)c2ccccc2C1=O)Nc1nccs1,1.2,-0.7,66.4*,-0.1,-24.6,-1.2,MPTP swell DR=>100;MPTP cs DR=>80
CN(C)C(=O)CSc1nnc(-c2ccc(S(=O)(=O)N3CCCC3)cc2)n1C,-4.9,.,-0.7,.,11.2,.,
C=CC[n+]1c(-c2ccc(OC)cc2)csc1NNC(=O)Nc1ccccc1,48.8,-0.3,71.2*,6.8,-23.1,59.2*,
O=C(Nc1ccc(OC(F)F)cc1)Nc1cccc(C(F)(F)F)c1,42.3,0.1,85.5*,-2.7,18.4,63.3*,
O=C(NS(=O)(=O)Nc1ccccn1)c1c[nH]c2ccccc12,2.0,.,-0.2,.,1.6,.,
Cc1c(C(=O)N2CCN(Cc3ccc4c(c3)OCO4)CC2)sc2ncnc(N3CCN(c4ccccc4)CC3)c12,33.4,.,-0.6,.,-17.4,.,
CCOC(=O)c1ccc(NC(=S)NCCCN2CCCCC2)cc1,18.1,-2.8,1.6,19.9,.,.,
COC(=O)c1cn(NC(=O)Cc2ccccc2Br)c(=O)c2ccccc12,-3.9,-0.9,0.1,-3.4,2.5,.,
CC(C)NC(=O)CC(=O)NN=C1CCCCC1,-10.0,-0.7,-0.2,-5.9,13.6,.,
CC(=O)Oc1ccc(N(c2ccccc2)S(=O)(=O)c2ccc(C)cc2)cc1,-3.9,-0.4,18.3,11.6,-8.0,.,
CC(NC(=S)Nc1ccc(OC(F)F)c(Cl)c1)C(C)(C)C (stereo not drawn),6.7,-2.0,92.9*,34.9,-23.2,95.3*,
CC1CCN(C(=O)N2c3ccccc3Sc3ccccc32)CC1,5.1,1.3,65.1*,6.8,15.0,34.5*,
Nc1ncc(Br)cc1S(=O)(=O)Nc1cc(C(F)(F)F)cc(C(F)(F)F)c1,-36.2,.,85.1*,.,-7.0,84.6*,
COCCn1c(SCc2ccc(C(=O)OC)o2)nc2ccccc2c1=O,.,-0.3,2.8,34.6,-20.8,.,
NS(=O)(=O)c1cccc(NC(=O)c2cc(=O)c3ccccc3o2)c1,-11.6,.,1.4,.,-3.7,.,
CCCCN1C(=O)c2ccc(C(=O)Nc3ccc(C)c(S(=O)(=O)N(C)C)c3)cc2C1=O,-8.7,0.3,68.8*,-1.0,-15.5,68.6*,
SMILES,T cruzi inh,Redox H2O2 prof,MPTP inh,L major viab,Lipid droplet,MPTP counter,others
O=C(N/N=C/c1cc([N+](=O)[O-])ccc1O)c1cc(-c2ccccc2)nc2ccccc12,44.9,0.4,98.3*,98.4*,-35.3,50.1*,
COc1cc(CO)ccc1OCc1ccc(Cl)nc1,-10.2,.,0.9,.,-31.4,.,
CC(C)n1c(-c2ccc(C(C)(C)C)cc2)n[nH]c1=S,-14.8,1.3,68.0*,-2.7,.,67.0*,
Cc1ccc(C(=O)C[n+]2ccccc2)cc1,-17.4,.,-0.8,.,6.5,.,
O=C(Cc1ccccc1[N+](=O)[O-])c1ccc2c(c1)OCO2,.,.,-2.0,.,.,.,
COc1ccccc1CNC(=O)CCNC(=O)c1ccco1,.,.,-0.7,.,.,.,
O=C(Nc1ccc(OC(F)F)c(Cl)c1)C(c1ccccc1)c1ccccc1,60.4*,0.1,82.8*,11.4,-34.4,89.9*,
CCc1ccc(N2C(=O)c3cc(N4CCOCC4)c([N+](=O)[O-])cc3C2=O)cc1,-20.9,-0.4,.,-4.5,-0.1,.,
Cc1ccc(S(=O)(=O)NC(=O)c2cc(C)n(-c3ccc(N(C)C)cc3)c2C)cc1,-1.8,0.0,84.6*,-1.5,-7.1,91.0*,
Oc1ccc(Cl)cc1-c1cc(-c2ccccc2Cl)[nH]n1,8.9,0.7,61.3*,13.7,3.0,66.5*,
CN(C)CC1CCCCC1OC(=O)c1ccc(S(=O)(=O)N(C)c2ccccc2)cc1 (stereo not drawn),21.1,.,81.4*,.,3.0,0.3,MPTP swell DR=12*;MPTP cs DR=61.4*
CCc1nc(SCc2ccc(Br)cc2)n[nH]1,4.3,.,-0.5,.,18.3,.,
CN(C)c1ccc(C2Nc3ccccc3C(=O)N2NS(C)(=O)=O)cc1 (stereo not drawn),-12.7,.,0.7,.,13.7,.,
CC1(C)CC(=O)C(C(C2=C(O)CC(C)(C)CC2=O)c2ccc(Br)s2)C(=O)C1 (stereo not drawn),-9.3,-0.2,73.1*,44.5,-2.5,79.6*,
Cc1ccc(C2=NN(C(=O)CN3CCN(C4CCS(=O)(=O)C4)CC3)C(c3ccco3)C2)cc1 (stereo not drawn),.,.,-2.3,.,.,.,
O=C(/C(=C/c1ccc(Cl)cc1)c1nc2ccccc2[nH]1)c1ccccc1,68.0*,-3.6,91.2*,100.5*,.,87.3*,
Cc1ccc(NC(=O)Nc2nnc(Cc3ccc([N+](=O)[O-])cc3)s2)cc1C,15.0,2.0,86.3*,-7.0,-23.4,62.8*,
Cc1cc2oc3ccc(NCCCn4ccnc4)cc3c(=O)c2cc1C,27.3,.,57.5*,.,.,-2.0,
CC(=O)Nc1ccc(NC(=O)c2ccccc2S(=O)(=O)c2ccc([N+](=O)[O-])cc2)cc1,7.6,-1.9,0.7,-4.2,-1.3,.,
COc1ccccc1OCCNC(=O)c1ccc(NC(=O)CC2SC(N3CCCC3)=NC2=O)cc1 (stereo not drawn),.,.,-0.8,.,.,.,
Cn1ccnc1SCc1cc(=O)[nH]c2ccccc12,-9.7,-0.5,87.0*,-5.4,0.5,87.2*,
COc1cc2ccc(C(=O)O)cc2cc1OC,.,.,-1.2,.,.,.,
Cc1cn(CC(=O)NCC(c2ccccc2)c2ccccc2)c(=O)[nH]c1=O,.,.,-0.3,.,.,.,
O=C(NC1CCCCCCC1)c1cc(COc2ccc3ncccc3c2)on1,13.8,-2.2,101.9*,0.5,-11.5,98.9*,
Cc1nn(-c2ccccc2)c(N2CCCC2)c1/C=N/NC(=O)c1cc(-c2cccs2)nc2ccccc12,17.6,0.5,-1.0,5.5,14.9,.,
